{"source": "ChEMBL document CHEMBL1122654", "about": "“Phosphorus analogues of gamma-aminobutyric acid, a new class of anticonvulsants” (J Med Chem, 1984)", "key": {"Mus musculus [1]": {"tested_on": "Mus musculus", "test": "In vivo anticonvulsant activity against pentylene tetrazole seizure threshold(SMC) in mice 0.5 hr after sc administration; inactive at 600 mg/kg", "assay_type": "functional, organism-based", "set-up": "dose 600 mg/kg"}, "[2]": {"target": "GABA-A receptor; anion channel (Rattus norvegicus) (UniProt O09028+P15431+P18506+P18508+P19969+P20236+P23574+P23576+P28471+P28473+P30191+P62813+P63079+P63138+Q91ZM7+Q9ES14)", "test": "Displacement of [3H]-GABA from Gamma-aminobutyric acid A receptor binding sites in brain homogenates (relative to 1 mM GABA) at 100 uM", "assay_type": "tissue-based", "procedure,_shortened": "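Male Sprague-Dawley rat brain, frozen, homogenized in 50 mM Tris-citrate (pH 7.1 at 4 °C). Membranes treated with 0.05% Triton X-100 for 30 min at 37 °C and resuspended at 0.5–1.0 mg/mL protein. Incubated with 8 nM [3H]GABA for 5 min at 4 °C, stopped by centrifugation, and counted by scintillation. Test concentration 100 µM. Expressed as percent of the inhibition given by 1 mM GABA. Mean of two experiments, each in triplicate.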"}, "Mus musculus [3]": {"tested_on": "Mus musculus", "test": "In vivo anticonvulsant activity against electric shock induced seizures(MES) in mice 4 hr after ip administration; inactive at 600 mg/kg", "assay_type": "functional, organism-based", "set-up": "dose 600 mg/kg"}, "Mus musculus [4]": {"tested_on": "Mus musculus", "test": "In vivo neurotoxicity at 600 mg/kg, number of animals exhibiting neurotoxicity in the rotarod test / number of animals tested 4 hr", "assay_type": "toxicity, organism-based", "set-up": "dose 600 mg/kg"}, "[5]": {"target": "GABA B receptor (Rattus norvegicus) (UniProt Q9Z0U4+O88871)", "test": "Displacement of [3H]GABA from GABA-B binding sites in brain homogenates (relative to 100 uM baclofen) at 100 uM", "assay_type": "tissue-based", "procedure,_shortened": "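Rat brain membrane binding (male Sprague-Dawley) using 10 nM [3H]GABA, with 100 µM isoguvacine present to block GABA-A sites. Test concentration 100 µM. Percent inhibition expressed relative to 100 µM baclofen. Mean of two separate experiments, each in triplicate.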"}, "Mus musculus [6]": {"tested_on": "Mus musculus", "test": "In vivo anticonvulsant activity against pentylene tetrazole seizure threshold(SMC) in mice 4 hr after sc administration; inactive at 600 mg/kg", "assay_type": "functional, organism-based", "set-up": "dose 600 mg/kg"}, "Mus musculus [7]": {"tested_on": "Mus musculus", "test": "In vivo neurotoxicity at 600 mg/kg, number of animals exhibiting neurotoxicity in the rotarod test / number of animals tested at 0.5 hr", "assay_type": "toxicity, organism-based", "set-up": "dose 600 mg/kg"}, "Mus musculus [8]": {"tested_on": "Mus musculus", "test": "In vivo anticonvulsant activity against electric shock induced seizures(MES) in mice 0.5 hr after ip administration; inactive at 600 mg/kg", "assay_type": "functional, organism-based", "set-up": "dose 600 mg/kg"}, "[9]": {"test": "Partition coefficient (logP)", "assay_type": "physicochemical", "conditions": "octanol/water"}, "Mus musculus [10]": {"tested_on": "Mus musculus", "test": "In vivo anticonvulsant activity against electric shock induced seizures(MES) in mice 4 hr after ip administration; indicates inactive at 600 mg/kg", "assay_type": "functional, organism-based", "set-up": "dose 600 mg/kg"}, "Mus musculus [11]": {"tested_on": "Mus musculus", "test": "In vivo neurotoxicity at 600 mg/kg, number of animals exhibiting neurotoxicity in the rotarod test / number of animals tested at 0.5 hr; 0/4", "assay_type": "toxicity, organism-based", "set-up": "dose 600 mg/kg"}, "Mus musculus [12]": {"tested_on": "Mus musculus", "test": "In vivo anticonvulsant activity against electric shock induced seizures(MES) in mice 0.5 hr after ip administration; indicates inactive at 600 mg/kg", "assay_type": "functional, organism-based", "set-up": "dose 600 mg/kg"}, "Mus musculus [13]": {"tested_on": "Mus musculus", "test": "In vivo anticonvulsant activity against pentylene tetrazole seizure threshold(SMC) in mice 4 hr after sc administration; indicates inactive at 600 mg/kg", "assay_type": "functional, organism-based", "set-up": "dose 600 mg/kg"}, "Mus musculus [14]": {"tested_on": "Mus musculus", "test": "In vivo anticonvulsant activity against pentylenetetrazole seizure threshold(SMC) in mice 0.5 hr after sc administration; indicates inactive at 600 mg/kg", "assay_type": "functional, organism-based", "set-up": "dose 600 mg/kg"}, "Mus musculus [15]": {"tested_on": "Mus musculus", "test": "In vivo neurotoxicity at 600 mg/kg, number of animals exhibiting neurotoxicity in the rotarod test / number of animals tested at 4 hr; 0/2", "assay_type": "toxicity, organism-based", "set-up": "dose 600 mg/kg"}, "Mus musculus [16]": {"tested_on": "Mus musculus", "test": "In vivo anticonvulsant activity against electric shock induced seizures(MES) in mice; 104-131", "assay_type": "functional"}, "Mus musculus [17]": {"tested_on": "Mus musculus", "test": "In vivo anticonvulsant activity against electric shock induced seizures(MES) in mice 0.5 hr after ip administration; ++ indicates activity at 300 mg/kg.", "assay_type": "functional, organism-based", "set-up": "dose 300 mg/kg"}, "Mus musculus [18]": {"tested_on": "Mus musculus", "test": "In vivo neurotoxicity at 600 mg/kg, number of animals exhibiting neurotoxicity in the rotarod test / number of animals tested at 0.5 hr; 4/4", "assay_type": "toxicity, organism-based", "set-up": "dose 600 mg/kg"}, "Mus musculus [19]": {"tested_on": "Mus musculus", "test": "In vivo anticonvulsant activity against electric shock induced seizures(MES) in mice 4 hr after ip administration; + indicates activity at 600 mg/kg.", "assay_type": "functional, organism-based", "set-up": "dose 600 mg/kg"}, "Mus musculus [20]": {"tested_on": "Mus musculus", "test": "In vivo neurotoxicity at 600 mg/kg, number of animals exhibiting neurotoxicity in the rotarod test / number of animals tested 4 hr; 2/2", "assay_type": "toxicity, organism-based", "set-up": "dose 600 mg/kg"}}, "note": "Activity calls are given as the source filed them."}
{"smiles": "NCCCP(=O)(O)O", "values": [{"measurement": "Anticonvulsant activity", "setting": "Mus musculus [1]", "result": "inactive"}, {"measurement": "inhibition", "setting": "[2]", "result": 12, "unit": "%"}, {"measurement": "Anticonvulsant activity", "setting": "Mus musculus [3]", "result": "inactive"}, {"measurement": "Toxicity", "setting": "Mus musculus [4]", "result": "Not Active"}, {"measurement": "inhibition", "setting": "[5]", "result": 91, "unit": "%"}, {"measurement": "Anticonvulsant activity", "setting": "Mus musculus [6]", "result": "inactive"}, {"measurement": "Toxicity", "setting": "Mus musculus [7]", "result": "Not Active"}, {"measurement": "Anticonvulsant activity", "setting": "Mus musculus [8]", "result": "inactive"}]}
{"smiles": "CCOP(=O)(OCC)Oc1ccc([N+](=O)[O-])cc1", "note": "[PARAOXON]", "values": [{"measurement": "logP", "setting": "[9]", "result": 1.64}]}
{"smiles": "CCOP(=O)(OCC)Oc1ccccc1", "note": "[PHOSPHORIC ACID DIETHYL ESTER PHENYL ESTER]", "values": [{"measurement": "logP", "setting": "[9]", "result": 1.64}]}
{"smiles": "CCOP(=S)(OCC)Oc1ccccc1", "values": [{"measurement": "logP", "setting": "[9]", "result": 3.46}]}
{"smiles": "CCOP(=S)(OCC)Oc1ccccc1NC(C)=O", "values": [{"measurement": "inhibition", "setting": "[5]", "result": 35, "unit": "%"}]}
{"smiles": "NCCOP(=O)(O)Oc1ccccc1", "values": [{"measurement": "Anticonvulsant activityAnticonvulsant activity", "setting": "Mus musculus [1]", "result": "inactive"}, {"measurement": "inhibition", "setting": "[2]", "result": 13, "unit": "%"}, {"measurement": "Anticonvulsant activity", "setting": "Mus musculus [3]", "result": "inactive"}, {"measurement": "inhibition", "setting": "[5]", "result": 40, "unit": "%"}, {"measurement": "Anticonvulsant activity", "setting": "Mus musculus [6]", "result": "inactive"}, {"measurement": "Anticonvulsant activity", "setting": "Mus musculus [8]", "result": "inactive"}]}
{"smiles": "CCOP(=S)(OCC)Oc1ccc(SC)cc1Cl", "values": [{"measurement": "logP", "setting": "[9]", "result": 4.4}]}
{"smiles": "CCc1cc(OP(=O)(OC)OC)ccc1[N+](=O)[O-]", "values": [{"measurement": "logP", "setting": "[9]", "result": 2.19}]}
{"smiles": "CCc1cc(OP(=S)(OC)OC)ccc1[N+](=O)[O-]", "values": [{"measurement": "logP", "setting": "[9]", "result": 3.84}]}
{"smiles": "CCOP(=O)(OCC)Oc1ccc(SC)cc1Cl", "values": [{"measurement": "logP", "setting": "[9]", "result": 3.05}]}
{"smiles": "CC(=O)Nc1ccccc1OP(=O)(Oc1ccccc1NC(C)=O)c1ccccc1", "values": [{"measurement": "Anticonvulsant activity", "setting": "Mus musculus [1]", "result": "inactive"}, {"measurement": "inhibition", "setting": "[2]", "result": 46, "unit": "%"}, {"measurement": "Anticonvulsant activity", "setting": "Mus musculus [3]", "result": "inactive"}, {"measurement": "Toxicity", "setting": "Mus musculus [4]", "result": "Not Active"}, {"measurement": "Anticonvulsant activity", "setting": "Mus musculus [6]", "result": "inactive"}, {"measurement": "Toxicity", "setting": "Mus musculus [7]", "result": "Not Active"}, {"measurement": "Anticonvulsant activity", "setting": "Mus musculus [8]", "result": "inactive"}]}
{"smiles": "Nc1cccc(P(=O)(Oc2ccccc2)Oc2ccccc2)c1", "values": [{"measurement": "inhibition", "setting": "[5]", "result": 51, "unit": "%"}]}
{"smiles": "COP(=O)(OC)Oc1ccc([N+](=O)[O-])cc1", "note": "[DIMETHYL 4-NITROPHENYL PHOSPHATE]", "values": [{"measurement": "logP", "setting": "[9]", "result": 1.27}]}
{"smiles": "NCCOP(=O)(O)c1ccccc1", "values": [{"measurement": "Anticonvulsant activity", "setting": "Mus musculus [10]", "result": "inactive"}, {"measurement": "Toxicity", "setting": "Mus musculus [11]", "result": 0}, {"measurement": "Anticonvulsant activity", "setting": "Mus musculus [12]", "result": "inactive"}, {"measurement": "Anticonvulsant activity", "setting": "Mus musculus [13]", "result": "inactive"}, {"measurement": "Anticonvulsant activity", "setting": "Mus musculus [14]", "result": "inactive"}, {"measurement": "inhibition", "setting": "[2]", "result": 15, "unit": "%"}, {"measurement": "Toxicity", "setting": "Mus musculus [15]", "result": 0}, {"measurement": "inhibition", "setting": "[5]", "result": 16, "unit": "%"}]}
{"smiles": "CN1C(=O)CC(c2ccccc2)C1=O", "note": "(stereo not drawn) [PHENSUXIMIDE]", "values": [{"measurement": "ED50", "setting": "Mus musculus [16]", "result": 112, "unit": "mg/kg"}]}
{"smiles": "CCOP(=O)(OCC)Oc1ccc(SC)c(Cl)c1", "values": [{"measurement": "logP", "setting": "[9]", "result": 3.21}]}
{"smiles": "CC(C)OP(=O)(OC(C)C)c1cccc(N)c1", "values": [{"measurement": "Anticonvulsant activity", "setting": "Mus musculus [17]", "result": "activity at 300 mg/kg"}, {"measurement": "Toxicity", "setting": "Mus musculus [18]", "result": 4}, {"measurement": "Anticonvulsant activity", "setting": "Mus musculus [19]", "result": "activity at 300 mg/kg"}, {"measurement": "Toxicity", "setting": "Mus musculus [20]", "result": 2}]}
{"smiles": "COP(=O)(OC)Oc1ccc([N+](=O)[O-])c(Cl)c1", "values": [{"measurement": "logP", "setting": "[9]", "result": 1.83}]}
{"smiles": "CC(CNP(=O)(Oc1ccccc1)Oc1ccccc1)NP(=O)(Oc1ccccc1)Oc1ccccc1", "note": "(stereo not drawn)", "values": [{"measurement": "inhibition", "setting": "[5]", "result": 20, "unit": "%"}]}
{"smiles": "COP(=S)(OC)Oc1ccc([N+](=O)[O-])c(C)c1", "note": "[FENITROTHION]", "values": [{"measurement": "logP", "setting": "[9]", "result": 3.3}]}
